Test results as given in ChEMBL document CHEMBL3414488, “When structure-affinity relationships meet structure-kinetics relationships: 3-((Inden-1-yl)amino)-1-isopropyl-cyclopentane-1-carboxamides as CCR2 antagonists” (Eur J Med Chem, 2015).
Activity calls are given as the source filed them. The calls are words filed in the database; no cut-off is given here.

Tests used:
[1] = molecular target: T1, C-C chemokine receptor type 2 (Homo sapiens, UniProt P41597); assay: Displacement of [3H]INCB3344 from human CCR2 receptor expressed in human U2OS cell membrane assessed as kinetic rate index at Ki by dual-point competition association assay relative to control; assay type: cell membranes
Outline: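 U2OS–CCR2 membranes (10 μg) incubated with 1.8 nM [3H]INCB3344 at 25 °C for 50 min (t1) or 240 min (t2). Unlabeled ligand was present at 1-fold its Ki from 125I-CCL2 displacement. KRI = specific binding at t1 divided by specific binding at t2.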
Target sequence in this assay (P41597 whole entry, looked up): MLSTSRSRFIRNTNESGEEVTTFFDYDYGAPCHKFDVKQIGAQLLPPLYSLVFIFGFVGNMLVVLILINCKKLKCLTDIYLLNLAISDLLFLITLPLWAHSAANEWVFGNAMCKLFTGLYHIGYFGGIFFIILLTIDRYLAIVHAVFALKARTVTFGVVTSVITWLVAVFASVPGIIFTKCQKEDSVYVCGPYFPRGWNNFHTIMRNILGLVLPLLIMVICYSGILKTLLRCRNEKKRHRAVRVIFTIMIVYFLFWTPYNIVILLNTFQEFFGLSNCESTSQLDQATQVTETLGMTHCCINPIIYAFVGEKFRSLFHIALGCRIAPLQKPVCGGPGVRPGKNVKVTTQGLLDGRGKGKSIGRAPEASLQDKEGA

[2] = molecular target: T1, C-C chemokine receptor type 2; assay: Displacement of 0.1 nM [125I]CCL2 from human CCR2 expressing human U2OS cell membrane by scintillation spectrometry; assay type: cell membranes
Outline: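 U2OS–CCR2 membranes (15 μg) incubated 150 min at 37 °C with 0.1 nM 125I-CCL2 with or without competitor. Ki derived from IC50 by Cheng–Prusoff. Mean ± S.E.M. of at least 3 experiments in duplicate.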
Target sequence in this assay (P41597 whole entry): as the sequence (P41597 whole entry, looked up) above

[3] = Residence time of the compound
[4] = molecular target: T1, C-C chemokine receptor type 2; assay: Displacement of 0.1 nM [125I]CCL2 from human CCR2 expressing human U2OS cell membrane by scintillation spectrometry
Target sequence in this assay (P41597 whole entry, looked up): as above

[5] = molecular target: T1, C-C chemokine receptor type 2; assay: Antagonist activity at human CCR2 expressing human U2OS cells assessed as inhibition of CCL2-induced G protein activation at 10 uM by [35S]GTPgammaS binding/scintillation spectrometry assay; assay type: functional, cell-based
Outline: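 Membranes (10 μg) in 50 mM Tris-HCl pH 7.4, 5 mM MgCl2, 100 mM NaCl, 1 mM EDTA, 0.05% BSA, 10 μM GDP, 10 μg saponin; 30 min preincubation with 10 μM antagonist at 25 °C, then 10 nM CCL2 for 30 min, then 0.3 nM [35S]GTPγS for 90 min. Stopped with ice-cold buffer, GF/B filtration, scintillation counting.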
Target sequence in this assay (P41597 whole entry, looked up): as above

SMILES | Ratio [1] | Ki [2] [nM] | Residence time [3] [min] | inhibition [4] [%] | inhibition [5] | Kd [2] [nM]
Cc1cccc2c1CCC2N[C@@H]1CC[C@@](C(=O)N2CCc3ccc(C(F)(F)F)cc3C2)(C(C)C)C1 (stereo not given in full) | 0.7 | 31 |  |  |  | 
CC(C)[C@]1(C(=O)N2CCc3ccc(C(F)(F)F)cc3C2)CC[C@@H](NC2CCc3c(N)cccc32)C1 (stereo not given in full) | 0.7 | 4.6 |  |  |  | 
CC(C)[C@]1(C(=O)N2CCc3ccc(C(F)(F)F)cc3C2)CC[C@@H](NC2CCc3ccc(C#N)cc32)C1 (stereo not given in full) | 0.6 | 13 |  |  |  | 
CC1CC(N[C@@H]2CC[C@@](C(=O)N3CCc4ccc(C(F)(F)F)cc4C3)(C(C)C)C2)c2ccc(Br)cc21 (stereo not given in full) | 1.3 | 2 | 345 |  |  | 
CC(C)[C@]1(C(=O)N2CCc3ccc(C(F)(F)F)cc3C2)CC[C@@H](NC2CCc3c(O)cccc32)C1 (stereo not given in full) | 0.7 | 21 |  |  |  | 
CC(C)[C@]1(C(=O)N2CCc3ccc(C(F)(F)F)cc3C2)CC[C@@H](NC2CCc3c(C#N)cccc32)C1 (stereo not given in full) | 0.6 | 15 |  |  |  | 
CC(C)[C@]1(C(=O)NCc2cc(C(F)(F)F)cc(C(F)(F)F)c2)CC[C@@H](NC2CCc3ccccc32)C1 (stereo not given in full) | 0.8 |  | 9.1 |  |  | 
CC(C)[C@]1(C(=O)N2CCN(c3cc(C(F)(F)F)ccn3)CC2)CC[C@@H](NC2CCc3ccccc32)C1 (stereo not given in full) | 0.5 | 15 | 8.3 |  |  | 
COc1cc2c(cc1OC)C(N[C@@H]1CC[C@@](C(=O)N3CCc4ccc(C(F)(F)F)cc4C3)(C(C)C)C1)CC2 (stereo not given in full) | 1 | 1.2 | 63 |  |  | 
CC(C)[C@]1(C(=O)N2CCc3ccc(C(F)(F)F)cc3C2)CC[C@@H](N[C@H]2C[C@@H](C)c3cc(Br)ccc32)C1 | 1.4 | 1.7 | 588 |  | Active | 
CC(C)[C@]1(C(=O)N2CCc3ccc(C(F)(F)F)cc3C2)CC[C@@H](N[C@@H]2C[C@H](C)c3cc(Br)ccc32)C1 |  | 137 |  |  |  | 
COc1ccc(OC)c2c1CCC2N[C@@H]1CC[C@@](C(=O)N2CCc3ccc(C(F)(F)F)cc3C2)(C(C)C)C1 (stereo not given in full) | 0.8 | 49 |  |  |  | 
CO[C@@H]1COCC[C@@H]1N[C@@H]1CC[C@@](C(=O)N2CCc3ncc(C(F)(F)F)cc3C2)(C(C)C)C1 [MK-0812] |  | 0.55 | 92 |  |  | 0.48
CCC1CC(N[C@@H]2CC[C@@](C(=O)N3CCc4ccc(C(F)(F)F)cc4C3)(C(C)C)C2)c2cc(OC)c(Br)cc21 (stereo not given in full) | 1.3 | 83 | 179 |  |  | 
CC(C)[C@]1(C(=O)N2CCc3ccc(C(F)(F)F)cc3C2)CC[C@@H](N[C@@H]2C[C@@H](C)c3cc(Br)ccc32)C1 |  | 199 |  |  |  | 
CC1CC(N[C@@H]2CC[C@@](C(=O)N3CCc4ccc(C(F)(F)F)cc4C3)(C(C)C)C2)c2ccccc21 (stereo not given in full) | 0.7 | 3.4 |  |  |  | 
COc1cc2c(cc1Br)C(C)CC2N[C@@H]1CC[C@@](C(=O)N2CCc3ccc(C(F)(F)F)cc3C2)(C(C)C)C1 (stereo not given in full) | 1.5 | 13 | 238 |  |  | 
CC(C)[C@]1(C(=O)N2CCc3ccc(C(F)(F)F)cc3C2)CC[C@@H](N[C@H]2C[C@H](C)c3cc(Br)ccc32)C1 | 1.2 | 4.6 | 208 |  | Active | 

Next, values leading:

Ratio [1] | Ki [2] [nM] | Residence time [3] [min] | inhibition [4] [%] | inhibition [5] | Kd [2] [nM] | SMILES
0.6 | 23 |  |  |  |  | COc1cc(-c2ccc3c(c2)CCC3N[C@@H]2CC[C@@](C(=O)N3CCc4ccc(C(F)(F)F)cc4C3)(C(C)C)C2)ccn1 (stereo not given in full)
 |  |  | 2 |  |  | COc1ccccc1-c1ccc2c(c1)CCC2N[C@@H]1CC[C@@](C(=O)N2CCc3ccc(C(F)(F)F)cc3C2)(C(C)C)C1 (stereo not given in full)
0.9 | 11 |  |  |  |  | CC(C)[C@]1(C(=O)N2CCc3ccc(C(F)(F)F)cc3C2)CC[C@@H](NC2CCc3cc(-c4ccc(C#N)cc4)ccc32)C1 (stereo not given in full)
1.3 | 4.5 | 323 |  |  |  | COc1cc2c(cc1Br)CCC2N[C@@H]1CC[C@@](C(=O)N2CCc3ccc(C(F)(F)F)cc3C2)(C(C)C)C1 (stereo not given in full)
0.6 | 23 |  |  |  |  | Cc1ccc2c(c1)C(N[C@@H]1CC[C@@](C(=O)N3CCc4ccc(C(F)(F)F)cc4C3)(C(C)C)C1)CC2 (stereo not given in full)
0.5 | 10 |  |  |  |  | CCOc1cncc(-c2ccc3c(c2)CCC3N[C@@H]2CC[C@@](C(=O)N3CCc4ccc(C(F)(F)F)cc4C3)(C(C)C)C2)c1 (stereo not given in full)
1 | 2.2 | 21 |  |  |  | CC(C)[C@]1(C(=O)N2CCc3ccc(C(F)(F)F)cc3C2)CC[C@@H](NC2CCc3ccccc32)C1 (stereo not given in full)
0.9 | 4.9 | 55 |  |  |  | CC(C)[C@]1(C(=O)N2CCc3ccc(C(F)(F)F)cc3C2)CC[C@@H](NC2CCc3cc(F)ccc32)C1 (stereo not given in full)
0.8 | 12 |  |  |  |  | COc1cc(-c2ccc3c(c2)CCC3N[C@@H]2CC[C@@](C(=O)N3CCc4ccc(C(F)(F)F)cc4C3)(C(C)C)C2)c(F)cn1 (stereo not given in full)
0.9 | 75 |  |  |  |  | COc1ccc(-c2ccc3c(c2)CCC3N[C@@H]2CC[C@@](C(=O)N3CCc4ccc(C(F)(F)F)cc4C3)(C(C)C)C2)cc1 (stereo not given in full)
0.8 | 41 |  |  |  |  | COc1cncc(-c2ccc3c(c2)CCC3N[C@@H]2CC[C@@](C(=O)N3CCc4ccc(C(F)(F)F)cc4C3)(C(C)C)C2)c1 (stereo not given in full)
0.8 | 39 |  |  |  |  | COc1cccc(-c2ccc3c(c2)CCC3N[C@@H]2CC[C@@](C(=O)N3CCc4ccc(C(F)(F)F)cc4C3)(C(C)C)C2)c1 (stereo not given in full)
0.8 | 24 | 15 |  | Active |  | CC(C)[C@]1(C(=O)N2CCc3ccc(C(F)(F)F)cc3C2)CC[C@@H](N[C@H]2CCc3cc(Br)ccc32)C1
0.7 | 10 |  |  |  |  | CC(C)[C@]1(C(=O)N2CCc3ccc(C(F)(F)F)cc3C2)CC[C@@H](NC2CCc3cc(-c4cccnc4)ccc32)C1 (stereo not given in full)
1.4 | 13 | 667 |  | Active |  | CC(C)[C@]1(C(=O)N2CCc3ccc(C(F)(F)F)cc3C2)CC[C@@H](NC2CCc3cc(C(F)(F)F)ccc32)C1 (stereo not given in full)
 |  |  | 24 |  |  | Cc1cccc(-c2ccc3c(c2)CCC3N[C@@H]2CC[C@@](C(=O)N3CCc4ccc(C(F)(F)F)cc4C3)(C(C)C)C2)c1 (stereo not given in full)
1.3 | 4.4 | 103 |  |  |  | CC(C)[C@]1(C(=O)N2CCc3ccc(C(F)(F)F)cc3C2)CC[C@@H](NC2CCc3cc(I)ccc32)C1 (stereo not given in full)
1.2 | 1.6 | 100 |  |  |  | CC(C)[C@]1(C(=O)N2CCc3ccc(C(F)(F)F)cc3C2)CC[C@@H](NC2CCc3cc(Cl)ccc32)C1 (stereo not given in full)
0.7 | 55 |  |  |  |  | CC(C)[C@]1(C(=O)N2CCc3ccc(C(F)(F)F)cc3C2)CC[C@@H](NC2CCc3cc(-c4cccc(C#N)c4)ccc32)C1 (stereo not given in full)
 |  |  | 28 |  |  | CC(C)[C@]1(C(=O)N2CCc3ccc(C(F)(F)F)cc3C2)CC[C@@H](NC2CCc3cc(-c4ccccc4)ccc32)C1 (stereo not given in full)
1.3 | 2.3 | 213 |  |  |  | CC(C)[C@]1(C(=O)N2CCc3ccc(C(F)(F)F)cc3C2)CC[C@@H](NC2CCc3cc(Br)ccc32)C1 (stereo not given in full)
0.6 | 7.9 |  |  |  |  | CC(C)[C@]1(C(=O)N2CCc3ccc(C(F)(F)F)cc3C2)CC[C@@H](NC2CCc3ccc(Cl)cc32)C1 (stereo not given in full)
1.7 | 2.4 | 714 |  | Active |  | CC(C)[C@]1(C(=O)N2CCc3ccc(C(F)(F)F)cc3C2)CC[C@@H](N[C@@H]2CCc3cc(Br)ccc32)C1
 |  |  | 46 |  |  | Cc1ccccc1-c1ccc2c(c1)CCC2N[C@@H]1CC[C@@](C(=O)N2CCc3ccc(C(F)(F)F)cc3C2)(C(C)C)C1 (stereo not given in full)
